Data reported in ChEMBL document CHEMBL1629456, “ApoA-I mimetic peptides promote pre-β HDL formation in vivo causing remodeling of HDL and triglyceride accumulation at higher dose” (Bioorg Med Chem, 2010).
Activity calls are given as the source filed them. The rule behind the calls is not given here. Where a SMILES comes first, the peptide text is derived from it. [ ]: non-standard residue; d: D form. dGly(6-heptenyl) = C=CCCCCC[C@@H](N)C(=O)O; Ala(5-hexenyl) = C=CCCCCC[C@H](N)C(=O)O; dNle(6-vinyl) = C=CCCCC[C@@H](N)C(=O)O

What was measured:
[1] = target: Phospholipid-transporting ATPase ABCA1 (Mus musculus, UniProt P41233); test: Induction of ABCA1-mediated [3H]cholesterol efflux in mouse RAW 264.7 macrophages after 24 hrs
[2] = Plasma concentration in C57/BL6 mouse at 60 mg/kg, sc after 3 hrs; assay type: ADME, organism-based, C57Bl/6; design: dose 60 mg/kg, route subcutaneous
Summary of the method: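 Male C57Bl/6 mice were dosed subcutaneously with peptide in 50 mM mannitol/PBS. Serum was taken by cardiac puncture, and peptide was measured by LC–MS/MS after acetonitrile protein precipitation.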

Mus musculus [3] = test: Effect on triglyceride level in C57/BL6 mouse at 60 mg/kg, sc after 1 hr; assay type: functional, organism-based; design: dose 60 mg/kg; settings: C57Bl/6
Summary of the method: (§1)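 Male C57Bl/6 mice (≥12 weeks, chow-fed) given peptide subcutaneously in 50 mM mannitol/PBS vehicle. Serum was collected by cardiac puncture at 1 or 3 h, clotted 1 h at room temperature and spun at 10,000g. Serum triglyceride was measured by enzymatic colorimetric assay, with 3–5 animals per dose and time point.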

[4] = target: Lipoprotein lipase (Bos taurus) (UniProt P11151); test: Inhibition of Lipoprotein lipase in vitro
Mus musculus [5] = test: Effect on triglyceride level in C57/BL6 mouse at 20 mg/kg, sc after 3 hrs; assay type: functional, organism-based; design: dose 20 mg/kg; settings: C57Bl/6
Summary of the method: as §1

Plasma = test: Induction of pre-beta HDL formation in human plasma after 2 hrs by ELISA; assay type: functional, cell-free
Summary of the method: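 Increasing peptide concentrations were incubated with normal human plasma at 37 °C for 2 h. Pre-β HDL was quantified by a commercial human pre-β HDL ELISA.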

Mus musculus [6] = test: Effect on triglyceride level in C57/BL6 mouse at 20 mg/kg, sc after 1 hr; assay type: functional, organism-based; design: dose 20 mg/kg; settings: C57Bl/6
Summary of the method: as §1

Mus musculus [7] = test: Effect on triglyceride level in C57/BL6 mouse at 60 mg/kg, sc; assay type: functional, organism-based; design: dose 60 mg/kg; settings: C57Bl/6, TDE = time-dependent effect
Summary of the method: as §1

Sequence of Phospholipid-transporting ATPase ABCA1 (P41233 whole entry): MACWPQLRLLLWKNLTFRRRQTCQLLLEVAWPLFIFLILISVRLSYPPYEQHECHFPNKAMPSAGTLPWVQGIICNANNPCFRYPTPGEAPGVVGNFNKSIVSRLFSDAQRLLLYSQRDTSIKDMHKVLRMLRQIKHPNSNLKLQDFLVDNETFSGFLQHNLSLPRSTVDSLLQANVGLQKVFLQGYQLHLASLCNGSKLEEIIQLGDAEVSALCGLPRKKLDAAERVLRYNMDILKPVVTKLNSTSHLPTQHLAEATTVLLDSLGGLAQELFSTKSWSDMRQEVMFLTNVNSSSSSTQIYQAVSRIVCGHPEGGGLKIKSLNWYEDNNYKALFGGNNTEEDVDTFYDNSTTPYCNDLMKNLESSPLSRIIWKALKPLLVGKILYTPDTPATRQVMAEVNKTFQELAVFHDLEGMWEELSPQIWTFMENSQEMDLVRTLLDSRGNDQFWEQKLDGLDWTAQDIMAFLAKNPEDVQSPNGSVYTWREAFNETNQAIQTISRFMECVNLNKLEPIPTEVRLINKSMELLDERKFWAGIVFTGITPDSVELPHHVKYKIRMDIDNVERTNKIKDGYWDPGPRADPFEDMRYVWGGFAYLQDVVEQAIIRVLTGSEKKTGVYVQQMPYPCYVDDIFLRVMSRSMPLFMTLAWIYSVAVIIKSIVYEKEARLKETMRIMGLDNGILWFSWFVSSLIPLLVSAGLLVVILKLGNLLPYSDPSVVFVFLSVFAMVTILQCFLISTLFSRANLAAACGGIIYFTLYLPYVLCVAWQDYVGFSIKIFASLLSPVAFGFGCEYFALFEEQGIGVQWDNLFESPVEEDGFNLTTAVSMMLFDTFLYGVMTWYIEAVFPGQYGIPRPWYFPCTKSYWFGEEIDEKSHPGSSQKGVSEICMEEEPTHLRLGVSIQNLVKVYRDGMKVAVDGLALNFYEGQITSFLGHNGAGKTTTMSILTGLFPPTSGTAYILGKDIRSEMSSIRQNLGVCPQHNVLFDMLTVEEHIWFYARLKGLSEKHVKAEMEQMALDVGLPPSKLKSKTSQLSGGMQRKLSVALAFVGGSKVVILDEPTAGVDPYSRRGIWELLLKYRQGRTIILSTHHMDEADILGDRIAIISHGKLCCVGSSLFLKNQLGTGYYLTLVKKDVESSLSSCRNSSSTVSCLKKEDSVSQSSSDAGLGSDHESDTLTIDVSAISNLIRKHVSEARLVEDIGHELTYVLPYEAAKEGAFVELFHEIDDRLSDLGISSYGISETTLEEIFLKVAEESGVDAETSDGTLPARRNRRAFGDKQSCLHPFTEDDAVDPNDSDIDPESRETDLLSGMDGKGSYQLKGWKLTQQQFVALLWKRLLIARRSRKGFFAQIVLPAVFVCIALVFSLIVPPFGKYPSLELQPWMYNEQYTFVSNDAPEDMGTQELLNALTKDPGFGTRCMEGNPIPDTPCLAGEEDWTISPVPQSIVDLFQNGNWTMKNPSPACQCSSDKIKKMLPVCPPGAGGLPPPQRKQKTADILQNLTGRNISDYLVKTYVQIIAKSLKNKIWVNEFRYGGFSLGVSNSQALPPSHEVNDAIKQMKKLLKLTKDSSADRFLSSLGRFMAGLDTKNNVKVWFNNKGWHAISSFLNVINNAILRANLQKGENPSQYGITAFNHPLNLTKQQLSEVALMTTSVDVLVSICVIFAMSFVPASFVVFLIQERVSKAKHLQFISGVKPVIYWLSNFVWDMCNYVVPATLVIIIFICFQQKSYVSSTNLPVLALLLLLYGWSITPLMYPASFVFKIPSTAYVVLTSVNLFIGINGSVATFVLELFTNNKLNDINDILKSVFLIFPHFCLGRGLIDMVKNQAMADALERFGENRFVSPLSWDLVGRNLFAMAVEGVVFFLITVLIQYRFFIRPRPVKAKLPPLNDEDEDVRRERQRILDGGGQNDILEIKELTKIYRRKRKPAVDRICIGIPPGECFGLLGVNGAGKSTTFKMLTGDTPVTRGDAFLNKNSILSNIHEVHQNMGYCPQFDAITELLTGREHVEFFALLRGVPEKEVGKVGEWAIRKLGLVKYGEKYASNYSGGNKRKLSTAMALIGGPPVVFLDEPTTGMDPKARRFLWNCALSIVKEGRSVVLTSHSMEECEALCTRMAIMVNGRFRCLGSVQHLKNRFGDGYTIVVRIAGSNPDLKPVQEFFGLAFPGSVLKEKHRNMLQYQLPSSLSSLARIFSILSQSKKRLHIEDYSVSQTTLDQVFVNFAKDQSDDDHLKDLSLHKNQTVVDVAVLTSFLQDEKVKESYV

C=CCCCCC[C@H](NC(=O)[C@H](CCC(=O)O)NC(=O)[C@H](CC(N)=O)NC(=O)[C@H](CC(C)C)NC(=O)[C@H](CCCCN)NC(=O)[C@H](CCC(=O)O)NC(=O)[C@H](CCCN=C(N)N)NC(=O)[C@@H](CCCCC=C)NC(=O)[C@H](CCC(=O)O)NC(=O)[C@H](CC(=O)O)NC(=O)[C@H](CC(C)C)NC(=O)[C@@H](NC(=O)[C@@H]1CCCN1C(C)=O)C(C)C)C(=O)N[C@@H](CC(C)C)C(=O)N[C@@H](CCC(=O)O)C(=O)N[C@@H](C)C(=O)N[C@@H](CC(C)C)C(=O)N[C@@H](CCCCN)C(=O)N[C@@H](CCC(N)=O)C(=O)N[C@@H](CCCCN)C(=O)N[C@@H](CC(C)C)C(=O)N[C@@H](CCCCN)C(N)=O (Ac-PVLDE[dNle(6-vinyl)]REKLNE[Ala(5-hexenyl)]LEALKQKLK-NH2)
EC50 [1]: 0.8 µM
concentration at 3 h [2]: 116 µM

C=CCCCCC[C@H](NC(=O)[C@H](CCC(=O)O)NC(=O)[C@H](CC(N)=O)NC(=O)[C@H](CC(C)C)NC(=O)[C@H](CCCCN)NC(=O)[C@H](CCC(=O)O)NC(=O)[C@H](CCCNC(=N)N)NC(=O)[C@@H](CCCCC=C)NC(=O)[C@H](CCC(=O)O)NC(=O)[C@H](CC(=O)O)NC(=O)[C@H](CC(C)C)NC(=O)[C@@H](NC(=O)[C@@H]1CCCN1C(C)=O)C(C)C)C(=O)N[C@@H](CC(C)C)C(=O)N[C@@H](CCC(=O)O)C(=O)N[C@@H](C)C(=O)N[C@@H](CC(C)C)C(=O)N[C@@H](CCCCN)C(=O)N[C@@H](CCC(N)=O)C(=O)N[C@@H](CCCCN)C(=O)N[C@@H](CC(C)C)C(=O)N[C@@H](CCCCN)C(N)=O (Ac-PVLDE[dNle(6-vinyl)]REKLNE[Ala(5-hexenyl)]LEALKQKLK-NH2)
Activity (Mus musculus [3]): inactive
IC50 [4]: 100 µM
Activity (Mus musculus [5]): inactive
Activity (Plasma): Dose-dependent effect
Activity (Mus musculus [6]): inactive

C=CCCCCC[C@H](NC(=O)[C@H](CCC(=O)O)NC(=O)[C@H](CC(N)=O)NC(=O)[C@H](CC(C)C)NC(=O)[C@H](CCCCN)NC(=O)[C@H](CCC(=O)O)NC(=O)[C@H](CCCNC(=N)N)NC(=O)[C@@H](CCCCCC=C)NC(=O)[C@H](CCC(=O)O)NC(=O)[C@H](CC(=O)O)NC(=O)[C@H](CC(C)C)NC(=O)[C@H](CCCCCC=C)NC(=O)[C@@H]1CCCN1C(C)=O)C(=O)N[C@@H](CC(C)C)C(=O)N[C@@H](CCC(=O)O)C(=O)N[C@@H](C)C(=O)N[C@@H](CC(C)C)C(=O)N[C@@H](CCCCN)C(=O)N[C@@H](CCC(N)=O)C(=O)N[C@@H](CCCCN)C(=O)N[C@@H](CC(C)C)C(=O)N[C@@H](CCCCN)C(N)=O (Ac-P[Ala(5-hexenyl)]LDE[dGly(6-heptenyl)]REKLNE[Ala(5-hexenyl)]LEALKQKLK-NH2)
Activity (Mus musculus [3]): inactive
IC50 [4]: 21 µM
Activity (Mus musculus [5]): inactive
Activity (Mus musculus [6]): inactive
EC50 [1]: 0.9 µM
concentration at 3 h [2]: 55 µM

Ac-PVLDEFREKLNEELEALKQKLK-NH2 [listing 1 of 2 here]
EC50 [1]: > 100 µM
concentration at 3 h [2]: 0.33 µM

Ac-PVLDEFREKLNEELEALKQKLK-NH2 [listing 2 of 2 here]
IC50 [4]: 477 µM
Activity (Mus musculus [7]): tde
Activity (Plasma): inactive
